Rows were chosen to be rich in hits. Some 2.9% of all compounds tested hit in one or more screens of this group.
PRMT1 inh: PRMT1 (human) inhibition, primary screen; recombinant PRMT1, activity-based probe fluorescence polarization; inhibition, % at 2.79 µM; actives 1.3% (n = 370,000); AID 652257;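 active means inhibition above about 21% made by adding two undisclosed values, limit read from the data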
mABHD4 FP: ABHD4 (mouse) inhibition, primary FP screen; inhibition, % at 8.92 µM; purified mABHD4, FP-Rh probe fluorescence polarization; AID 720543; actives 0.54% (n = 370,000); Q8VD66;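 active means inhibition exceeding the mean over every tested compound plus 3 SD, cut at about 30% in these data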
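Assay system: mouse ABHD4 enzyme, wild type / Also added: fluorescent activity-based probe FP-Rh / Doses: single nominal dose of 8.92 µM, 0.89% DMSO final / Timing: 45 min compound pre-incubation plus 60 min probe step, 25 °C / Signal: FP readout, ex 525 nm / em 598 nm / Control set: S159A mutant/DMSO as 100%, compound-well median as 0%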
TCR CD3 inh: blocks the human TCR-CD3 interaction; TAMRA-labeled TCR probe fluorescence, biochemical; actives 0.37% (n = 360,000); inhibition, % at 9.4 µM; in the data active means inhibition above about 19%;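 further: recombinant mutant TCR 2C K166C tagged with TAMRA read by polarization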
HTRA1 inh: inhibitors of human serine peptidase HTRA1. Q92743. recombinant HTRA1, FP-rhodamine activity-based probe, fluorescence polarization. inhibition, % at 5.96 µM. actives 0.5% (n = 340,000). AID 504803; in the data active means inhibition above about 36%
SIAE inh: inhibitors of human sialic acid acetylesterase SIAE; SIAE FP-Rh probe binding, fluorescence polarization; inhibition, % at 9.66 µM; actives 0.69% (n = 370,000);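 active means inhibition above a cutoff: mean of compounds within the control limits plus 3 SD of those, cut at about 17% in these data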
ATG4B inhibitor: ATG4B (human) cysteine protease inhibition. actives 0.51% (n = 340,000). ATG4B cleavage of LC3-PLA2, NBD-HPC fluorescence, 1 h. inhibition, % at 8.33 µM. AID 504462; in the data active means inhibition above about 40%
Target sequence (Q9Y4P1 whole entry, looked up): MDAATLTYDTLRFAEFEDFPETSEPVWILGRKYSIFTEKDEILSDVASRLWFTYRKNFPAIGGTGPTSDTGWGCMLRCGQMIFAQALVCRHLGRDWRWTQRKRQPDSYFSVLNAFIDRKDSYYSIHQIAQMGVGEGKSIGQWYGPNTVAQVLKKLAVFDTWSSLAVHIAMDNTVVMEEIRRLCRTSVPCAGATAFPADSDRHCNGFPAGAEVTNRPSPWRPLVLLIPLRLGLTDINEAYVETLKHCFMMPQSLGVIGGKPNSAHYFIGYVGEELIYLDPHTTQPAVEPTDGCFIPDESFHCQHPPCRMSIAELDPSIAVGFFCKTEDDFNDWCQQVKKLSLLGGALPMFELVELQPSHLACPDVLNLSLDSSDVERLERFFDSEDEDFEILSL
PRMT1 inh conf: confirmation of human PRMT1 inhibitors | recombinant His-PRMT1, activity-based probe fluorescence polarization | shares compounds with PRMT1 inh | inhibition, % at 2.79 µM | AID 687036 | actives 42% (n = 3,300);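 active means mean inhibition across replicates above the hit cutoff derived for the earlier primary screen, cut at about 22% in these data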
Each line names hits and unclear results; the compound was inactive in the other large screens (follow-up assays come after a bar, where shown).

O=C(CNC(=O)c1cccs1)OCC(=O)c1ccc([N+](=O)[O-])cc1	PRMT1 inh 60 | PRMT1 inh conf 51
O=C(Nc1cc(Cl)ccc1F)C1CCCN(c2nnc(-n3cccc3)s2)C1 (configuration not stated)	none (no result: TCR CD3 inh, HTRA1 inh, ATG4B inhibitor)
COc1ccc(NC(=O)Nc2ccc(OCc3ccccc3)cc2)cn1	PRMT1 inh 26 | PRMT1 inh conf inactive
COc1ccccc1C(=O)NC1CCCCN(Cc2cccc(Cl)c2)C1=O (configuration not stated)	none (no result: TCR CD3 inh, HTRA1 inh, ATG4B inhibitor)
CC(C)Oc1cccc(-c2n[nH]c(=S)n2N=Cc2ccc(O)cc2O)c1	PRMT1 inh 37 (no result: TCR CD3 inh, HTRA1 inh, ATG4B inhibitor) | PRMT1 inh conf inactive
O=C(CNC(=O)c1ccco1)OCC(=O)c1ccc([N+](=O)[O-])cc1	PRMT1 inh 47 | PRMT1 inh conf 42
COc1ccc(C2SCCN2C(=S)Nc2cccc(Cl)c2)cc1 (configuration not stated)	PRMT1 inh 80 | PRMT1 inh conf inactive
COC(=O)CCC(=O)OC1(C)C(=O)C2=CN(Cc3ccc(OC)cc3)C(c3ccc(OC)cc3)=CC2=C(Br)C1=O (configuration not stated)	none
COc1ccc(-c2ccc3c(n2)CCCN3S(=O)(=O)c2ccccc2)cc1	none (no result: HTRA1 inh, ATG4B inhibitor)
COC(=O)[C@H]1C[C@]2(C(/C=C(\C)CCC=C(C)C)S(=O)(=O)c3ccccc3)c3ccccc3N[C@H]2N1 (some centres not stated)	none (no result: TCR CD3 inh, HTRA1 inh, ATG4B inhibitor)
CCn1c(=O)c([N+](=O)[O-])c(Cl)c2ccccc21	none (no result: PRMT1 inh, mABHD4 FP, TCR CD3 inh, SIAE inh)
O=C(Oc1c(-c2ccccc2)c(=O)n2c3c(cccc13)CC2)c1ccco1	none (no result: HTRA1 inh)
S=P(N1CC1)(N1CC1)N1CC1	PRMT1 inh 40 | PRMT1 inh conf inactive
C/C=C\C=C/C(=O)Nc1cccc(C2=NOC3(C2)C[C@@H](C(N)=O)N(C(=O)CCCCC)C3)c1 (some centres not stated)	PRMT1 inh 25 | PRMT1 inh conf 65
O=C(CSc1ncccn1)c1ccccc1Br	PRMT1 inh 57 | PRMT1 inh conf 38
CN=CC1=C(O)CC(C)(C)CC1=O	none
CCC(=O)NC(c1cccs1)c1cc([N+](=O)[O-])c2cccnc2c1O (configuration not stated)	none
Cc1ccc(N2CCN(S(=O)(=O)c3ccc(C)cc3)CC2)cc1	none
COc1ccc(S[C@]2(C(=O)N3CCN(C(C)=O)CC3)CC(=O)N(S(=O)(=O)c3ccc(F)cc3)[C@@H]2c2ccc(OC)cc2)cc1	PRMT1 inh 43 (no result: TCR CD3 inh, HTRA1 inh, ATG4B inhibitor) | PRMT1 inh conf 37
O=C(CSc1ccc(-c2cccs2)nn1)c1cccs1	PRMT1 inh 27.9 | PRMT1 inh conf inactive
COc1ccc(S[C@]2(C(=O)N3CCOCC3)CC(=O)N(C(=O)c3ccccc3)[C@@H]2c2ccc(OC)cc2)cc1	PRMT1 inh 80 (no result: TCR CD3 inh, HTRA1 inh, ATG4B inhibitor) | PRMT1 inh conf 77
O=C(O)C1C2C=CC(O2)C1C(=O)NCCC1=CCCCC1 (configuration not stated)	none (no result: PRMT1 inh, mABHD4 FP, TCR CD3 inh, SIAE inh)
Cc1ccc(C)c(N2CCN(c3nc4ccccc4c(=O)n3Cc3ccccc3)CC2)c1	none
CCOC(=O)C1CSC2(CCC(c3ccccc3)CC2)N1 (configuration not stated)	PRMT1 inh 48 | PRMT1 inh conf 28
COc1ccc(S(=O)(=O)N2CCN(C(=O)CSc3nc4ccccc4nc3N3CCCCC3)CC2)cc1	none (no result: TCR CD3 inh, HTRA1 inh, ATG4B inhibitor)
Cc1nnc(SCC2=C(C(=O)O)N3C(=O)C(NC(=O)COc4ccccc4)C3SC2)s1 (configuration not stated)	PRMT1 inh 38 | PRMT1 inh conf 69
Cc1ccc(NC(=S)NC(=O)/C=C/c2ccco2)c(O)c1	PRMT1 inh 28 | PRMT1 inh conf inactive
CCCCOCCCNC(=O)C[C@H]1C[C@@]2(C(=O)OC)C(=C[C@H](C(C)C)O[C@@H]2C2CC2)N(CCc2ccc(OC)c(OC)c2)C1=O	none (no result: TCR CD3 inh, HTRA1 inh, ATG4B inhibitor)
COc1ccccc1NS(=O)(=O)c1cc(NC(=O)C(C)(C)C)ccc1N1CCOCC1	none
CCC(C)CNC(=O)c1oc(=O)c2ccccc2c1-c1ccc(C)cc1 (configuration not stated)	none (no result: TCR CD3 inh, HTRA1 inh, ATG4B inhibitor)
CN1CC=C2C(C#N)=C(N)C(C#N)(C#N)C(Cc3ccccc3)C2C1 (configuration not stated)	PRMT1 inh 45 | PRMT1 inh conf inactive
Cc1ccccc1C(=O)NC1CCCCN(Cc2cccc(Cl)c2)C1=O (configuration not stated)	none (no result: TCR CD3 inh, HTRA1 inh, ATG4B inhibitor)
CCOC(=O)[C@]12CCCC=C1N(CCCOC)C(=O)[C@@H]2CC(=O)NCCc1ccccc1OC	none (no result: TCR CD3 inh, HTRA1 inh, ATG4B inhibitor)
O=C(CN1CCN(c2ccc(O)cc2)CC1)NCC(=O)Nc1ccc(F)c(F)c1F	PRMT1 inh 37 | PRMT1 inh conf inactive
O=C1C=CC(=O)N1c1cccc(-c2ccccc2)c1	PRMT1 inh 91 | PRMT1 inh conf 94
CCN(CC)CCCNC(=O)/C=C/C(=O)O	PRMT1 inh 27.3 | PRMT1 inh conf inactive
O=[N+]([O-])c1cccc(/C=N/n2c(COc3ccccc3)n[nH]c2=S)c1	none
NC1=NC(=O)CC(C(=O)NCCc2ccccc2)S1 (configuration not stated)	PRMT1 inh 30 | PRMT1 inh conf inactive
COc1ccc2nc(C)cc(Nc3ccc(C(=O)O)cc3)c2c1	none (no result: PRMT1 inh, mABHD4 FP, TCR CD3 inh, SIAE inh)
CCOc1ccc(-n2c(SCC(=O)Nc3ccc(S(=O)(=O)Nc4cc(C)nc(C)n4)cc3)nnc2-c2ccc(C)cc2)cc1	none (no result: TCR CD3 inh, HTRA1 inh, ATG4B inhibitor)
NC(=O)c1sc2nc(N3CCOCC3)c3c(c2c1N)CCCC3	PRMT1 inh 26 | PRMT1 inh conf inactive
O=C(CSc1nnc(-c2ccncc2)n1Cc1ccco1)Nc1cccc(O)c1	none
O=C(Cn1sc2ccccc2c1=O)Nc1ccc(Cl)cc1	PRMT1 inh 90 (no result: ATG4B inhibitor) | PRMT1 inh conf 90
Cc1sc(NC(=O)c2sc3nc4c(C)cccc4cc3c2N)c(C#N)c1C	PRMT1 inh 31 | PRMT1 inh conf inactive
CCOc1cc(C2C(C#N)=C(N)OC(C)=C2C(C)=O)cc(Br)c1O (configuration not stated)	PRMT1 inh 26 | PRMT1 inh conf 28
Nc1cccnc1Sc1cccc(Cl)c1	PRMT1 inh 31 | PRMT1 inh conf inactive
CCCCCCCCN1C(=O)[C@@H](CC(=O)NCCc2ccccc2OC)C[C@@]2(C(=O)OC)C1=C[C@H](C(C)(C)C)O[C@@H]2C	none (no result: HTRA1 inh, ATG4B inhibitor)
CCOC(=O)[C@]12CCCC3=C1N(CCC3)C(=O)[C@@H](CC(=O)N1CCCCC1)C2	none (no result: TCR CD3 inh, HTRA1 inh, ATG4B inhibitor)
O=C(OCC#CCSc1nnc(-c2cccc3ccccc23)o1)c1ccncc1	none (no result: TCR CD3 inh, HTRA1 inh, ATG4B inhibitor)
c1ccc(-c2nnc3n2N=C(c2ccc4ccccc4c2)CS3)nc1	none (no result: TCR CD3 inh, HTRA1 inh, ATG4B inhibitor)
Cc1[nH]c(=S)c(C#N)c(C)c1C(=O)Nc1ccccc1	PRMT1 inh 33 | PRMT1 inh conf inactive
O=C1CC(N2CCOCC2)C(=O)N1c1ccccc1Cl (configuration not stated)	PRMT1 inh 26 | PRMT1 inh conf inactive
CC(=O)NNC(=S)NC(=O)c1cccc([N+](=O)[O-])c1	PRMT1 inh 48 | PRMT1 inh conf inactive
Cc1ccc(Nc2n[nH]c(=S)s2)c(C)c1	PRMT1 inh 35 (no result: ATG4B inhibitor) | PRMT1 inh conf 36

Compound activity: PubChem, several laboratories
